The results in this text go back to ChEMBL document CHEMBL4152384, “Pyrtriazoles, a Novel Class of Store-Operated Calcium Entry Modulators: Discovery, Biological Profiling, and in Vivo Proof-of-Concept Efficacy in Acute Pancreatitis” (J Med Chem, 2018).

Calls of active or inactive are those of the source. The calls are words filed in the database; no cut-off is given here.

The IC50 is the concentration needed to halve the response being measured. What is called inhibition is the relative decrease from the control value, in per cent.

The target in data set [1] is T1, Stromal interaction molecule 1 & 2/Calcium release-activated calcium channel protein 1 (Mus musculus) (UniProt Q8BWG9+P70302+P83093). Kind of data set: Modulation of STIM1/STIM2/Orai1 in mouse BV2 cells assessed as induction of store-operated calcium entry by measuring residual activity at 10 uM preincubated for 30 mins followed by tBhQ-mediated Ca2+ depletion and Ca2+ re-addition to extracellular solution measured for 600 secs by Fluo-4 AM-based fluorometric assay relative to control. The class given is cell-based.

The target in data set [2] is T2, Short transient receptor potential channel 1 & 3/Stromal interaction molecule 1/Calcium release-activated calcium channel protein 1 (Homo sapiens) (UniProt Q96D31+Q13507+Q13586+P48995). Kind of data set: Modulation of TRPC1/TRPC3/STIM1/Orai1 in HEK cells assessed as induction of store-operated calcium entry by measuring residual activity at 10 uM preincubated for 30 mins followed by tBhQ-mediated Ca2+ depletion and Ca2+ re-addition to extracellular solution measured for 600 secs by Fluo-4 AM-based fluorometric assay relative to control. Type of data set: cell-based.

The test system of data set [3] is Jurkat. Nature of the data set: Induction of store-operated calcium entry in human Jurkat cells assessed as induction of store-operated calcium entry by measuring residual activity at 10 uM preincubated for 30 mins followed by tBhQ-mediated Ca2+ depletion and Ca2+ re-addition to extracellular solution measured for 600 secs by Fluo-4 AM-based fluorometric assay relative to control. Type of data set: cell-based.

Data set [4] concerns the target Stromal interaction molecule 1 & 2/Calcium release-activated calcium channel protein 1 (Homo sapiens, UniProt Q13586+Q96D31+Q9P246). Kind of data set: Inhibition of STIM1/STIM2/Orai1 (unknown origin) expressed in mouse BV2 cells assessed as induction of store-operated calcium entry by measuring residual activity preincubated for 30 mins followed by tBhQ, mediated Ca2+ depletion and re-addition measured for 600 secs by Fluo-4 AM-based fluorometric assay. The class given is cell-based.

The target in data set [5] is Short transient receptor potential channel 1 & 3/Stromal interaction molecule 1/Calcium release-activated calcium channel protein 1 (Homo sapiens, UniProt P48995+Q13507+Q13586+Q96D31). Nature of the data set: Modulation of TRPC1/TRPC3/STIM1/Orai1 in HEK cells assessed as induction of store-operated calcium entry by measuring residual activity preincubated for 30 mins followed by tBhQ-mediated Ca2+ depletion and Ca2+ re-addition to extracellular solution measured for 600 secs by Fluo-4 AM-based fluorometric assay relative to control. The class given is cell-based.

Data set [6] in a line: Induction of store-operated calcium entry in human Jurkat cells assessed as induction of store-operated calcium entry by measuring residual activity preincubated for 30 mins followed by tBhQ-mediated Ca2+ depletion and Ca2+ re-addition to extracellular solution measured for 600 secs by Fluo-4 AM-based fluorometric assay relative to control. The class given is cell-based.
The nature of data set [7]: Cytotoxicity against HEK cells assessed as cell viability at 10 uM by MTT assay relative to control. Type of data set: cell-based. Conditions: human, read-out: Activity. In short, it runs like this:
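Hek cells treated 24 h with compound at 10 μM; viability determined by MTT assay.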

Data set [8] deals with ORAI1/STIM1 (Homo sapiens) (UniProt Q96D31+Q13586). Kind of data set: Inhibition of Orai1/STIM1 (unknown origin) expressed in HEK cells assessed as reduction in store-operated calcium currents at 10 uM by patch clamp assay relative to control. Type of data set: cell-based. The gist of the method: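 Whole-cell ISOC recorded in Hek cells stably overexpressing Orai1 and transiently expressing STIM1; internal solution strongly buffered with 20 mM BAPTA; compound at 10 μM versus untreated control.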
In general terms: Patch clamp records ionic current or voltage across a cell membrane.

Data set [9] concerns the target Transient receptor potential cation channel subfamily V member 1 (Homo sapiens) (UniProt Q8NER1). Kind of data set: Antagonist activity at TRPV1 (unknown origin) expressed in HEK cells assessed as inhibition of capsaicin-induced calcium increase at 10 uM by fura-2-based assay. Type of data set: cell-based. The gist of the method:
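TRPV1-overexpressing Hek cells; calcium rise evoked by capsaicin (100 nM), test compounds at 10 μM; peak amplitude read out; mean ± SEM of 600 cells from 30 plates on four separate experimental days.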

The target in data set [10] is Transient receptor potential cation channel subfamily M member 8 (Homo sapiens) (UniProt Q7Z2W7). Nature of the data set: Antagonist activity at TRPM8 (unknown origin) expressed in HEK cells assessed as inhibition of menthol -mediated calcium increase at 10 uM by fura-2-based assay. The class given is cell-based. In short, it runs like this:
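TRPM8-overexpressing Hek cells; calcium rise evoked by menthol (100 μM), test compounds at 10 μM; peak amplitude read out; mean ± SEM of 600 cells from 30 plates on four separate experimental days.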

A short description of data set [11]: Metabolic stability in CD1 mouse plasma assessed as residual compound level at 50 uM after 30 mins by LC-UV analysis. The class given is ADME, cell-free. The note with it: read-out: Stability. The gist of the method:
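Compounds incubated in mouse plasma for 30 min; percentage of residual substrate determined.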

The target in data set [12] is T1, Stromal interaction molecule 1 & 2/Calcium release-activated calcium channel protein 1 (Mus musculus). Kind of data set: Modulation of STIM1/STIM2/Orai1 in mouse BV2 cells assessed as induction of store-operated calcium entry by measuring residual activity at 100 uM preincubated for 30 mins followed by tBhQ-mediated Ca2+ depletion and Ca2+ re-addition to extracellular solution measured for 600 secs by Fluo-4 AM-based fluorometric assay relative to control. The class given is cell-based.

The target of data set [13] is T2, Short transient receptor potential channel 1 & 3/Stromal interaction molecule 1/Calcium release-activated calcium channel protein 1 (Homo sapiens). Nature of the data set: Modulation of TRPC1/TRPC3/STIM1/Orai1 in HEK cells assessed as induction of store-operated calcium entry by measuring residual activity at 100 uM preincubated for 30 mins followed by tBhQ-mediated Ca2+ depletion and Ca2+ re-addition to extracellular solution measured for 600 secs by Fluo-4 AM-based fluorometric assay relative to control. The class given is cell-based.

In data set [14] the test system is Jurkat. Kind of data set: Induction of store-operated calcium entry in human Jurkat cells assessed as induction of store-operated calcium entry by measuring residual activity at 100 uM preincubated for 30 mins followed by tBhQ-mediated Ca2+ depletion and Ca2+ re-addition to extracellular solution measured for 600 secs by Fluo-4 AM-based fluorometric assay relative to control. The class given is cell-based.

Data set [15] can be described thus: Drug metabolism in CD1 mouse liver microsomes assessed as 1-(4-(4-(3-Carboxyphenyl)-1H-1,2,3-triazol-1-yl)phenyl)-5-(trifluoromethyl)-1H-pyrazole-4-carboxylic Acid metabolite formation at 50 uM after 60 mins by mass spectroscopic analysis. Type of data set: ADME, microsome. On the technique in general: Liver microsomes are vesicles of endoplasmic reticulum, rich in cytochrome P450 enzymes.

In data set [16] the test system is voltage-gated calcium channel (Mus musculus). Nature of the data set: Antagonist activity at voltage-gated calcium channels in C57/BL6 mouse cerebellar granule cells assessed as inhibition of KCl-induced voltage dependent calcium entry at 10 uM by fura-2-based assay.
For data set [17] the test system is unchanged. The description is as above. The source holds these as a separate data set.

T2 sequence (P48995 whole entry partner): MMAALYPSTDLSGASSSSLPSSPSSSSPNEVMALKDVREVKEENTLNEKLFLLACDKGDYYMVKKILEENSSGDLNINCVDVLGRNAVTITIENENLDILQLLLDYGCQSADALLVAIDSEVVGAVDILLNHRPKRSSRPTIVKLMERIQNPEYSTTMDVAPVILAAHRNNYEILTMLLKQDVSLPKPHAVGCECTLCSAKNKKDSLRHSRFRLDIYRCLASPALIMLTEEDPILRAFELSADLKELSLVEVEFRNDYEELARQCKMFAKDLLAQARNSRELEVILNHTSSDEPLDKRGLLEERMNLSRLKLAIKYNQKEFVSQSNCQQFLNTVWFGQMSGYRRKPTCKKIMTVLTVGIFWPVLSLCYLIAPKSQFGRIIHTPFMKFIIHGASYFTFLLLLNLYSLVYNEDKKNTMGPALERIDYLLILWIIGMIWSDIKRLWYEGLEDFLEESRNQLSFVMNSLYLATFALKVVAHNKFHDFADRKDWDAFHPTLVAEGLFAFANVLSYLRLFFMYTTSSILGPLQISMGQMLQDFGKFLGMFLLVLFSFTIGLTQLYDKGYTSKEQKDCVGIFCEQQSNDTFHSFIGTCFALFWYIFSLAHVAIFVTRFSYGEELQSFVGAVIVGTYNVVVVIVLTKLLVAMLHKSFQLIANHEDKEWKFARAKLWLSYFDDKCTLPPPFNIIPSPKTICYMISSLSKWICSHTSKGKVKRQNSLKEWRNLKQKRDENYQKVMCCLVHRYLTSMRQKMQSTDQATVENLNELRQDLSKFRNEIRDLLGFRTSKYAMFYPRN
T2 sequence (Q13507 whole entry partner): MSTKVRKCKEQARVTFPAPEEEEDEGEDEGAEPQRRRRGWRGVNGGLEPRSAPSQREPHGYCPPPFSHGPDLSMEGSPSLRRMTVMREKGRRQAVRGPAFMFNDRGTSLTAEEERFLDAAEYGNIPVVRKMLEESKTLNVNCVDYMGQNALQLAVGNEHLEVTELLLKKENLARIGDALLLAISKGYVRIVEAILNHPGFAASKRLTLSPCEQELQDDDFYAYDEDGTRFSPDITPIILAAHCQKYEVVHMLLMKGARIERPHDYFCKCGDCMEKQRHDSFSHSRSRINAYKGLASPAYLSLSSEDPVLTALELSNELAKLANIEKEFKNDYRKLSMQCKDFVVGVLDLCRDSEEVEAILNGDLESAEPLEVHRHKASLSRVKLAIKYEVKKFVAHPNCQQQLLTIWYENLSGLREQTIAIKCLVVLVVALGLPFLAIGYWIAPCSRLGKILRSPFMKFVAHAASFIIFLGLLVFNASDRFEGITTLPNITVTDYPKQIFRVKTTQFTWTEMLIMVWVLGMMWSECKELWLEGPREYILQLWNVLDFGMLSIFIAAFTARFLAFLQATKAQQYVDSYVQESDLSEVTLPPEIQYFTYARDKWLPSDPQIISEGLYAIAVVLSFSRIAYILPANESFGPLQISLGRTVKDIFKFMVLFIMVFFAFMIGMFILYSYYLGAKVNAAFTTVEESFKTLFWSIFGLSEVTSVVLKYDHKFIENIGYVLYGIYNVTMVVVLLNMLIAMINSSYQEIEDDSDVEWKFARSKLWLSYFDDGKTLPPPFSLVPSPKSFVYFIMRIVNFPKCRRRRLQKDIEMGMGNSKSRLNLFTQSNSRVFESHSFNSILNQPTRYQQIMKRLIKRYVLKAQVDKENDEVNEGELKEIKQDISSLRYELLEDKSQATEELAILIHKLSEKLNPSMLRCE
T2 sequence (Q13586 23-685 partner limits assumed): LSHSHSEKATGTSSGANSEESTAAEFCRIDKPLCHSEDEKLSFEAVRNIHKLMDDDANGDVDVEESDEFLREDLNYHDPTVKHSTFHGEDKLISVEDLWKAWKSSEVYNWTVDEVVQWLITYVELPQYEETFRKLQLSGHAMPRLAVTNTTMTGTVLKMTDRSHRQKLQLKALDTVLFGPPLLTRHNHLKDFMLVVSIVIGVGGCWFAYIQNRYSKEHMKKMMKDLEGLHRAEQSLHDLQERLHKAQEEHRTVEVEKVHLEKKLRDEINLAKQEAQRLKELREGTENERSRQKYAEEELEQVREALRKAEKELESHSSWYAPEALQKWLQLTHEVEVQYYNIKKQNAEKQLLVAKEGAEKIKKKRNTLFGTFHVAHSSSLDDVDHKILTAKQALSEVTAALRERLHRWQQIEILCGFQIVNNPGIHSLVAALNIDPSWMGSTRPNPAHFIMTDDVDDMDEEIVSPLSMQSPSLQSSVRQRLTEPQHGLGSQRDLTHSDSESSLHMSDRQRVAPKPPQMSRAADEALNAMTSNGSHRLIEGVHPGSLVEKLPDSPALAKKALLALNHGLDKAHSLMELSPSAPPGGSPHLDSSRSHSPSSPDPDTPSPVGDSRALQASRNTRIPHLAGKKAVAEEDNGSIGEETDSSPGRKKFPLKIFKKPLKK
T2 sequence (Q96D31 whole entry): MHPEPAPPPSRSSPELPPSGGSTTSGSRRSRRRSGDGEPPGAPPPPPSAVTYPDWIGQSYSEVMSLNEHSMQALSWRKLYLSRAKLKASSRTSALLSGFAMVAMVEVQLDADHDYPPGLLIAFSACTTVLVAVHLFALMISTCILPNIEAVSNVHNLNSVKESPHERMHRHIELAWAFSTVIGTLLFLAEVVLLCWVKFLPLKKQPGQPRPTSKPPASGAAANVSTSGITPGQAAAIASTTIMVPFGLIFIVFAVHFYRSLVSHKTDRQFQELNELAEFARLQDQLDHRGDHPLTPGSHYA
Short transient receptor potential channel 1 & 3/Stromal interaction molecule 1/Calcium release-activated calcium channel protein 1, sequence (Q96D31 whole entry): as above
Short transient receptor potential channel 1 & 3/Stromal interaction molecule 1/Calcium release-activated calcium channel protein 1, sequence (Q13507 whole entry): as the sequence (Q13507 whole entry partner) above
Short transient receptor potential channel 1 & 3/Stromal interaction molecule 1/Calcium release-activated calcium channel protein 1, sequence (Q13586 whole entry): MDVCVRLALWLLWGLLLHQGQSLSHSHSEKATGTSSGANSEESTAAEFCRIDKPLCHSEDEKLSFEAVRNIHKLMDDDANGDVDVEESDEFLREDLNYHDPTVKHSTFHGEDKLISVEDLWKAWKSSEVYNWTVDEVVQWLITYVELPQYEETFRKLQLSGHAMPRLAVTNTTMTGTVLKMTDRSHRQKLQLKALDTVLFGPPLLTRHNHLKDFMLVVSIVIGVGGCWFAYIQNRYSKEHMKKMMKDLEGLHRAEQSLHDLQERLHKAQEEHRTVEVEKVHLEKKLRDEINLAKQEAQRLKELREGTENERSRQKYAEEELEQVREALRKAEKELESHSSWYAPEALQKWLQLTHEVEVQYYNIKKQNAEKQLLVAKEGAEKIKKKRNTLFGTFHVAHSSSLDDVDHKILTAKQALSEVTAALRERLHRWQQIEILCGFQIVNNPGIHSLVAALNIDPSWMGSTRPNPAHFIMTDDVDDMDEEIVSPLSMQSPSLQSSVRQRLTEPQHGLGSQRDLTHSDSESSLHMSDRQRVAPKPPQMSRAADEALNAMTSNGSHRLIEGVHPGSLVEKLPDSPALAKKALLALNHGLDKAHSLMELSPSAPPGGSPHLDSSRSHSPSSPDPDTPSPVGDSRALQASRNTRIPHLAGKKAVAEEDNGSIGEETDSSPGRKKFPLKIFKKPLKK
Short transient receptor potential channel 1 & 3/Stromal interaction molecule 1/Calcium release-activated calcium channel protein 1, sequence (P48995 whole entry): as the sequence (P48995 whole entry partner) above
Stromal interaction molecule 1 & 2/Calcium release-activated calcium channel protein 1, sequence (Q96D31 whole entry): as the sequence (Q96D31 whole entry) above
Stromal interaction molecule 1 & 2/Calcium release-activated calcium channel protein 1, sequence (Q13586 whole entry): as the sequence (Q13586 whole entry) above
Stromal interaction molecule 1 & 2/Calcium release-activated calcium channel protein 1, sequence (Q9P246 whole entry): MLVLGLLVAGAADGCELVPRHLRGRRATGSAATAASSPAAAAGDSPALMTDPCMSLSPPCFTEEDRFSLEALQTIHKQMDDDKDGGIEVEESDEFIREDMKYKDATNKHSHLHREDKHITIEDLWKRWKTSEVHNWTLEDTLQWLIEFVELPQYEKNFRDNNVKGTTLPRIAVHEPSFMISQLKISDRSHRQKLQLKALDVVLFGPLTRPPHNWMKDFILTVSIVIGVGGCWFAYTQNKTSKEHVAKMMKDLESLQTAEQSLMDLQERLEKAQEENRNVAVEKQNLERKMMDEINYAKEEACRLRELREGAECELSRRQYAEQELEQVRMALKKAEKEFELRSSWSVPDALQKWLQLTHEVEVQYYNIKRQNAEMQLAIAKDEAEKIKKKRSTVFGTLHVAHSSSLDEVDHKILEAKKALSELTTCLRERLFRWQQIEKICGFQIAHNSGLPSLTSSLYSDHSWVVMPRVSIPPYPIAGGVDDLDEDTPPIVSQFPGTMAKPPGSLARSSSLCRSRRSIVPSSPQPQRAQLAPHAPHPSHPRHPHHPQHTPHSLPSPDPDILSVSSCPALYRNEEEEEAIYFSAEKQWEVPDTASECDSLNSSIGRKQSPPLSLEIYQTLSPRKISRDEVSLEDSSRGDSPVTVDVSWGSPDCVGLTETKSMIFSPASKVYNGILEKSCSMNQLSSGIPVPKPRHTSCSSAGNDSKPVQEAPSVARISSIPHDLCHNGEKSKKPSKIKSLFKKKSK
ORAI1/STIM1 (Homo sapiens), sequence (Q13586 23-685 partner limits assumed): as the sequence (Q13586 23-685 partner limits assumed) above
ORAI1/STIM1 (Homo sapiens), sequence (Q96D31 whole entry): as the sequence (Q96D31 whole entry) above

As to `CCOC(=O)c1cnn(-c2ccc(-n3cc(-c4cccc(C(=O)O)c4)nn3)cc2)c1C(F)(F)F`, the Activity in data set [1] was found to be 54.7%; in data set [2], 12.8%; in the data set on Jurkat [3], 12.8%. Besides, the figures for the IC50 in data set [4], in [5] and in data set [6] were 4900 nM, 600 nM and 600 nM, respectively. The viability at 10 µM in [7] was found to be 84%. Further, in data set [8], the inhibition amounted to 40%. The inhibition entry in [9] was “Active”. The inhibition entry in data set [10], in [16] and in [17] was “inactive” in each case. For the same compound, the remaining at 0.5 h, 50 µM in data set [11] came to 0%. Moreover, the residual activity (in data set [12]; in data set [13]; in the data set with Jurkat [14]) was less than 100% throughout. Further, the Drug metabolism entry in data set [15] was “Metabolite_Notdetected”.
